# Assay results taken from ChEMBL document CHEMBL4665633, “Cereblon versus VHL: Hijacking E3 ligases against each other using PROTACs” (Bioorg Med Chem, 2019).
# Calls of active or inactive are those of the source. The calls are words filed in the database; no cut-off is given here.
# Assays:
# Type in all cases: cell-based
# [1] = biological target: T1, Protein cereblon/von Hippel-Lindau disease tumor suppressor (Homo sapiens, UniProt P40337+Q96SW2); assay: Protac activity at VHL/CRBN in human HeLa cells assessed as hook effect at > 1 uM
# T1 sequence (P40337 whole entry, looked up): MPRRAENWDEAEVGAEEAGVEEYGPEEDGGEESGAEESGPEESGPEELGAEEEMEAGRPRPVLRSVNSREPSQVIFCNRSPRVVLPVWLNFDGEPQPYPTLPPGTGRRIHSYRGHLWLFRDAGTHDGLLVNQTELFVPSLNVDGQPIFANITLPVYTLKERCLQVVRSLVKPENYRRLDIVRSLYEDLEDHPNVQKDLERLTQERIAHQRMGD
# T1 sequence (Q96SW2 whole entry, looked up): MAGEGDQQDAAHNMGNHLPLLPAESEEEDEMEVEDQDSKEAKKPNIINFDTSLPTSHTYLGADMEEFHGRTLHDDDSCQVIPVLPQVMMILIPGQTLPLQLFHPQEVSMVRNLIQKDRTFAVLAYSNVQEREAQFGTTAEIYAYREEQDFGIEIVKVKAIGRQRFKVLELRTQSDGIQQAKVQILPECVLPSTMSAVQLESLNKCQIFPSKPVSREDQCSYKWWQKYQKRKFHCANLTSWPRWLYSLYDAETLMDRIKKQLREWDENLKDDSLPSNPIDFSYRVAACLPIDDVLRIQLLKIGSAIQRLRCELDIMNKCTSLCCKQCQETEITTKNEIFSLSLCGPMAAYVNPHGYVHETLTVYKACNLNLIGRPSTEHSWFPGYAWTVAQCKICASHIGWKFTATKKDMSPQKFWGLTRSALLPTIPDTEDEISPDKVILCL
# [2] = biological target: T1, Protein cereblon/von Hippel-Lindau disease tumor suppressor; assay: Protac activity at VHL/CRBN in HEK293 cells assessed as pVHL30 protein abundance at 50 nM after 4 hrs by Western blot analysis relative to DMSO
# Summary of the method: (§1)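 HEK293 cells (DMEM, 10% FBS, penicillin/streptomycin, L-glutamine; 37 °C, 5% CO2; ≤30 passages) seeded at 1 × 10⁶ per well overnight, then treated with compound at 0.1% v/v final DMSO. Cells were lysed in RIPA with protease inhibitors and benzonase, then clarified. Equal Bradford-quantified protein was immunoblotted for CRBN/VHL. Bands were normalised to β-tubulin and expressed as % of mean 0.1% DMSO vehicle.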
# [3] = biological target: T1, Protein cereblon/von Hippel-Lindau disease tumor suppressor; assay: Protac activity at VHL/CRBN in human HeLa cells assessed as pVHL19 protein abundance at 5000 nM after 4 hrs by Western blot analysis relative to DMSO
# Summary of the method: (§2)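 HeLa cells (5 × 10⁵, DMEM + 10% FBS, 37 °C, 5% CO₂, ≤30 passages) seeded overnight, then treated 4 h with compound at single or graded concentrations (0.1% v/v DMSO final). RIPA lysates equalised by Bradford; SDS-PAGE and anti-CRBN/anti-VHL immunoblots; bands normalised to β-tubulin and expressed as % of mean DMSO vehicle. DC₅₀ from fit of band intensity versus log[concentration].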
# [4] = biological target: T1, Protein cereblon/von Hippel-Lindau disease tumor suppressor; assay: Protac activity at VHL/CRBN in HEK293 cells assessed as CRBN protein abundance at 1 uM after 1 hr by Western blot analysis relative to DMSO; summary of the method: as §1
# [5] = biological target: T1, Protein cereblon/von Hippel-Lindau disease tumor suppressor; assay: Protac activity at VHL/CRBN in human HeLa cells assessed as CRBN protein abundance at 1 uM after 2 hrs by Western blot analysis relative to DMSO
# Summary of the method: (§3)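 HeLa cells seeded overnight, then exposed to 1 µM compound (0.1% v/v DMSO final) over a time course. Cells were DPBS-washed and RIPA-lysed with protease inhibitors and benzonase; equal protein was loaded. Immunoblots for CRBN and VHL isoforms were quantified against β-tubulin and reported relative to the averaged 0.1% DMSO vehicle.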
# [6] = biological target: T1, Protein cereblon/von Hippel-Lindau disease tumor suppressor; assay: Protac activity at VHL/CRBN in human HeLa cells assessed as induction of CRBN degradation at 1 uM after 4 hrs by Western blot analysis relative to control; summary of the method: as §2
# [7] = biological target: T1, Protein cereblon/von Hippel-Lindau disease tumor suppressor; assay: Protac activity at VHL/CRBN in HEK293 cells assessed as pVHL30 protein abundance at 5 nM after 4 hrs by Western blot analysis relative to DMSO; summary of the method: as §1
# [8] = biological target: T1, Protein cereblon/von Hippel-Lindau disease tumor suppressor; assay: Protac activity at VHL/CRBN in human HeLa cells assessed as CRBN protein abundance at 1 uM after 1 hr by Western blot analysis relative to DMSO
# Summary of the method: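 HeLa cells (DMEM, 10% FBS, penicillin/streptomycin, L-glutamine; 37 °C, 5% CO2) seeded at 5 × 10⁵ per well overnight, then treated in 0.1% v/v final DMSO. Cells were lysed in RIPA with protease inhibitors and benzonase, and equal protein was run on SDS-PAGE/nitrocellulose blots probed with anti-CRBN. Bands were normalised to β-tubulin and expressed relative to mean 0.1% DMSO vehicle.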
# [9] = biological target: T1, Protein cereblon/von Hippel-Lindau disease tumor suppressor; assay: Protac activity at VHL/CRBN in HEK293 cells assessed as pVHL19 protein abundance at 5 nM after 4 hrs by Western blot analysis relative to DMSO; summary of the method: as §1
# [10] = biological target: T1, Protein cereblon/von Hippel-Lindau disease tumor suppressor; assay: Protac activity at VHL/CRBN in human HeLa cells assessed as pVHL30 protein abundance at 10 nM after 4 hrs by Western blot analysis relative to DMSO; summary of the method: as §2
# [11] = biological target: T1, Protein cereblon/von Hippel-Lindau disease tumor suppressor; assay: Protac activity at VHL/CRBN in HEK293 cells assessed as pVHL30 protein abundance at 1 uM after 24 hrs by Western blot analysis relative to DMSO; summary of the method: as §1
# [12] = biological target: T1, Protein cereblon/von Hippel-Lindau disease tumor suppressor; assay: Protac activity at VHL/CRBN in human HeLa cells assessed as CRBN protein abundance at 1 uM after 12 hrs by Western blot analysis relative to DMSO; summary of the method: as §3
# [13] = biological target: T1, Protein cereblon/von Hippel-Lindau disease tumor suppressor; assay: Protac activity at VHL/CRBN in human HeLa cells assessed as pVHL19 protein abundance at 100 nM after 4 hrs by Western blot analysis relative to DMSO; summary of the method: as §2
# [14] = biological target: T1, Protein cereblon/von Hippel-Lindau disease tumor suppressor; assay: Protac activity at VHL/CRBN in HEK293 cells assessed as CRBN protein abundance at 1 uM after 24 hrs by Western blot analysis relative to DMSO; summary of the method: as §1
# [15] = biological target: T1, Protein cereblon/von Hippel-Lindau disease tumor suppressor; assay: Protac activity at VHL/CRBN in human HeLa cells assessed as pVHL19 protein abundance at 1 uM after 2 hrs by Western blot analysis relative to DMSO; summary of the method: as §3
# [16] = biological target: T1, Protein cereblon/von Hippel-Lindau disease tumor suppressor; assay: Protac activity at VHL/CRBN in HEK293 cells assessed as pVHL30 protein abundance at 1000 nM after 4 hrs by Western blot analysis relative to DMSO; summary of the method: as §1
# [17] = biological target: T1, Protein cereblon/von Hippel-Lindau disease tumor suppressor; assay: Protac activity at VHL/CRBN in HEK293 cells assessed as CRBN protein abundance at 5 nM after 4 hrs by Western blot analysis relative to DMSO; summary of the method: as §1
# [18] = biological target: T1, Protein cereblon/von Hippel-Lindau disease tumor suppressor; assay: Protac activity at VHL/CRBN in human HeLa cells assessed as CRBN protein abundance at 100 nM after 4 hrs by Western blot analysis relative to DMSO; summary of the method: as §2
# [19] = biological target: T1, Protein cereblon/von Hippel-Lindau disease tumor suppressor; assay: Protac activity at VHL/CRBN in human HeLa cells assessed as CRBN protein abundance at 50 nM after 4 hrs by Western blot analysis relative to DMSO; summary of the method: as §2
# [20] = biological target: T1, Protein cereblon/von Hippel-Lindau disease tumor suppressor; assay: Protac activity at VHL/CRBN in HEK293 cells assessed as pVHL30 protein abundance at 500 nM after 4 hrs by Western blot analysis relative to DMSO; summary of the method: as §1
# [21] = biological target: T1, Protein cereblon/von Hippel-Lindau disease tumor suppressor; assay: Protac activity at VHL/CRBN in human HeLa cells assessed as pVHL30 protein abundance at 1 uM after 8 hrs by Western blot analysis relative to DMSO; summary of the method: as §3
# [22] = biological target: T1, Protein cereblon/von Hippel-Lindau disease tumor suppressor; assay: Protac activity at VHL/CRBN in human HeLa cells assessed as CRBN protein abundance at 10000 nM after 4 hrs by Western blot analysis relative to DMSO; summary of the method: as §2
# [23] = biological target: T1, Protein cereblon/von Hippel-Lindau disease tumor suppressor; assay: Protac activity at VHL/CRBN in human HeLa cells assessed as pVHL30 protein abundance at 1 uM after 1 hr by Western blot analysis relative to DMSO; summary of the method: as §3
# [24] = biological target: T1, Protein cereblon/von Hippel-Lindau disease tumor suppressor; assay: Protac activity at VHL/CRBN in human HeLa cells assessed as induction of VHL degradation at 1 uM after 4 hrs by Western blot analysis; summary of the method: as §2
# [25] = biological target: T1, Protein cereblon/von Hippel-Lindau disease tumor suppressor; assay: Protac activity at VHL/CRBN in HEK293 cells assessed as pVHL30 protein abundance at 1 uM after 1 hr by Western blot analysis relative to DMSO; summary of the method: as §1
# [26] = biological target: T1, Protein cereblon/von Hippel-Lindau disease tumor suppressor; assay: Protac activity at VHL/CRBN in HEK293 cells assessed as pVHL19 protein abundance at 100 nM after 4 hrs by Western blot analysis relative to DMSO; summary of the method: as §1
# [27] = biological target: T1, Protein cereblon/von Hippel-Lindau disease tumor suppressor; assay: Protac activity at VHL/CRBN in human HeLa cells assessed as pVHL30 protein abundance at 1 uM after 2 hrs by Western blot analysis relative to DMSO; summary of the method: as §3
# [28] = biological target: T1, Protein cereblon/von Hippel-Lindau disease tumor suppressor; assay: Protac activity at VHL/CRBN in human HeLa cells assessed as pVHL30 protein abundance at 1 uM after 24 hrs by Western blot analysis relative to DMSO; summary of the method: as §3
smiles,measurement,setting,value
Cc1ncsc1-c1ccc(CNC(=O)[C@@H]2C[C@@H](O)CN2C(=O)[C@@H](NC(=O)COCCCCCOCCOCCCCCOCC(=O)NCCNc2cccc3c2C(=O)N(C2CCC(=O)NC2=O)C3=O)C(C)(C)C)cc1 (some centres undefined),Activity,[1],Active
same,Activity,[2],133%
same,Activity,[3],115%
same,Activity,[4],14%
same,Activity,[5],27%
same,%max,[6],75%
same,Activity,[6],64%
same,Activity,[7],117%
same,Activity,[8],57%
same,Activity,[9],108%
same,Activity,[10],64%
same,Activity,[11],101%
same,Activity,[12],12%
same,Activity,[13],108%
same,Activity,[14],6%
same,Activity,[15],95%
same,Activity,[16],127%
same,Activity,[17],102%
same,Activity,[18],70%
same,Activity,[19],72%
same,Activity,[20],130%
same,Activity,[21],116%
same,Activity,[22],86%
same,Activity,[23],100%
same,Activity,[24],inactive
same,Activity,[25],88%
same,Activity,[26],111%
same,Activity,[27],89%
same,Activity,[28],97%
